The source made the active and inactive calls. The rule behind the calls is not given here.
Tests used:
Type in all cases: functional
[1] = test system: Keratinocyte; test: Effect on cellular connection related gene expression in non-diabetic young human primary keratinocytes assessed as CLDN4 mRNA levels at 9.81 uM after 6 hrs by qPCR analysis
[2] = test system: Keratinocyte; test: Effect on pro-inflammatory related gene expression in non-diabetic young human primary keratinocytes assessed as PTGS2 mRNA levels at 9.81 uM after 6 hrs by qPCR analysis
[3] = test system: Fibroblast; test: Effect on antioxidant related gene expression in diabetic adult human primary fibroblasts assessed as SOD2 mRNA levels at 1.96 uM after 6 hrs by qPCR analysis
[4] = test system: Fibroblast; test: Effect on growth factors related gene expression in diabetic adult human primary fibroblasts assessed as FGF2 mRNA levels at 9.81 uM after 6 hrs by qPCR analysis
How it was run: (§1)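 Primary human dermal fibroblasts (young or adult nondiabetic, adult diabetic donor) were treated for 6 h against a 0.1% DMSO solvent control. RNA from 320 000 cells per sample was measured by Fluidigm Biomark high-throughput qPCR. Values are fold change relative to solvent control, from four independent experiments, with SD. One-way ANOVA with Bonferroni post-test was applied.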

[5] = test system: Keratinocyte; test: Effect on pro-inflammatory related gene expression in diabetic adult human primary keratinocytes assessed as TNF mRNA levels at 9.81 uM after 6 hrs by qPCR analysis
[6] = test system: Keratinocyte; test: Effect on pro-inflammatory related gene expression in diabetic adult human primary keratinocytes assessed as PTGS2 mRNA levels at 9.81 uM after 6 hrs by qPCR analysis
[7] = test system: Fibroblast; test: Effect on pro-inflammatory related gene expression in non-diabetic adult human primary fibroblasts assessed as PTGS2 mRNA levels at 9.81 uM after 6 hrs by qPCR analysis
[8] = test system: Keratinocyte; test: Effect on pro-inflammatory related gene expression in non-diabetic young human primary keratinocytes assessed as IL1R1 mRNA levels at 1.96 uM after 6 hrs by qPCR analysis
[9] = test system: Keratinocyte; test: Effect on pro-inflammatory related gene expression in non-diabetic young human primary keratinocytes assessed as PTGS2 mRNA levels at 1.96 uM after 6 hrs by qPCR analysis
[10] = test system: Keratinocyte; test: Effect on growth factor related gene expression in non-diabetic young human primary keratinocytes assessed as VEGFA mRNA levels at 9.81 uM after 6 hrs by qPCR analysis
How it was run: (§2)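 Primary human keratinocytes (nondiabetic young or adult, diabetic adult donors) were exposed to compound for 6 h, with 0.1% DMSO as solvent control. Total RNA came from 400 000 cells per sample and was assayed on a Fluidigm Biomark high-throughput qPCR chip. Results are fold change vs solvent control, from 2−4 independent experiments on two donors per group, with SD. Groups were compared by one-way ANOVA with Bonferroni post-test.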

[11] = Effect on wound healing activity in non-diabetic adult human primary fibroblasts assessed as upregulation of soluble TNFR1 protein levels at 1.96 uM after 24 hrs by bead-based suspension array analysis; details: Fibroblast
[12] = test system: Fibroblast; test: Effect on antioxidant related gene expression in non-diabetic adult human primary fibroblasts assessed as SOD2 mRNA levels at 1.96 uM after 6 hrs by qPCR analysis
[13] = test system: Keratinocyte; test: Effect on chemokines related gene expression in non-diabetic young human primary keratinocytes assessed as IL8 mRNA levels at 9.81 uM after 6 hrs by qPCR analysis; how it was run: as §2
[14] = Effect on wound healing activity in diabetic adult human primary keratinocytes assessed as upregulation of MIF protein levels at 1.96 uM after 24 hrs by bead-based suspension array analysis; details: Keratinocyte
[15] = test system: Fibroblast; test: Effect on MMP1 mRNA expression levels in non-diabetic young human primary fibroblasts at 1.96 uM after 6 hrs by qPCR analysis
How it was run: (§3)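 Primary dermal fibroblasts from one nondiabetic young, one nondiabetic adult and one diabetic adult donor; 320 000 cells per sample, 6 h at 1.96 or 9.81 μM. RNA measured on a high-throughput qPCR chip. Fold change versus 0.1% DMSO control, four independent experiments, SD, one-way ANOVA with Bonferroni post-test.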

[16] = test system: Fibroblast; test: Effect on growth factor related gene expression in non-diabetic adult human primary fibroblasts assessed as GDF15 mRNA levels at 1.96 uM after 6 hrs by qPCR analysis; how it was run: as §1
[17] = Effect on wound healing activity in diabetic adult human primary fibroblasts assessed as upregulation of soluble VCAM1 protein levels at 1.96 uM after 24 hrs by bead-based suspension array analysis; details: Fibroblast
[18] = test system: Keratinocyte; test: Effect on growth factor related gene expression in diabetic adult human primary keratinocytes assessed as GDF15 mRNA levels at 1.96 uM after 6 hrs by qPCR analysis; how it was run: as §2
[19] = test system: Fibroblast; test: Effect on growth factors related gene expression in non-diabetic young human primary fibroblasts assessed as FGF2 mRNA levels at 1.96 uM after 6 hrs by qPCR analysis; how it was run: as §1
[20] = Effect on wound healing activity in diabetic adult human primary keratinocytes assessed as upregulation of RANTES protein levels at 1.96 uM after 24 hrs by bead-based suspension array analysis; details: Keratinocyte
[21] = test system: Fibroblast; test: Effect on antioxidant related gene expression in non-diabetic young human primary fibroblasts assessed as NFE2L2 mRNA levels at 9.81 uM after 6 hrs by qPCR analysis
[22] = test system: Keratinocyte; test: Effect on growth factor related gene expression in diabetic adult human primary keratinocytes assessed as VEGFA mRNA levels at 9.81 uM after 6 hrs by qPCR analysis; how it was run: as §2
[23] = test system: Fibroblast; test: Effect on antiinflammatory related gene expression in diabetic adult human primary fibroblasts assessed as SOCS3 mRNA levels at 9.81 uM after 6 hrs by qPCR analysis; how it was run: as §3
[24] = test system: Keratinocyte; test: Effect on ECM related gene expression in non-diabetic young human primary keratinocytes assessed as FBN1 mRNA levels at 1.96 uM after 6 hrs by qPCR analysis
How it was run: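 Primary keratinocytes from nondiabetic young and adult and diabetic adult donors; 400 000 cells per sample, 6 h exposure at 1.96 or 9.81 μM. RNA extracted and read on a high-throughput qPCR chip. Results are fold change versus 0.1% DMSO solvent control from 5−7 independent experiments over two donors per group, SD, one-way ANOVA with Bonferroni post-test.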

[25] = test system: Fibroblast; test: Effect on adhesion molecules related gene expression in non-diabetic adult human primary fibroblasts assessed as VCAM1 mRNA levels at 9.81 uM after 6 hrs by qPCR analysis
How it was run: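 Dermal fibroblasts from nondiabetic adult and diabetic adult donors, exposed for 6 h at 1.96 or 9.81 μM. ICAM-1 and VCAM-1 mRNA measured by standard qRT-PCR, n = 3. Fold change versus 0.1% DMSO control, SD, one-way ANOVA with Bonferroni post-test.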

[26] = test system: Fibroblast; test: Effect on growth factors related gene expression in non-diabetic young human primary fibroblasts assessed as FGF2 mRNA levels at 9.81 uM after 6 hrs by qPCR analysis; how it was run: as §1
[27] = test system: Fibroblast; test: Effect on chemokines related gene expression in non-diabetic young human primary fibroblasts assessed as IL8 mRNA levels at 9.81 uM after 6 hrs by qPCR analysis; how it was run: as §1
[28] = test system: Fibroblast; test: Effect on chemokines related gene expression in diabetic adult human primary fibroblasts assessed as IL8 mRNA levels at 1.96 uM after 6 hrs by qPCR analysis
[29] = test system: Keratinocyte; test: Effect on growth factor related gene expression in non-diabetic adult human primary keratinocytes assessed as VEGFA mRNA levels at 9.81 uM after 6 hrs by qPCR analysis; how it was run: as §2

C=C(C)[C@@H]1CC[C@]2(CO)CC[C@]3(C)[C@H](CC[C@@H]4[C@@]5(C)CC[C@H](O)C(C)(C)[C@@H]5CC[C@]43C)[C@@H]12 [BETULIN]
fold change (FC) [1]: 1.9
fold change (FC) [2]: 1.5
fold change (FC) [3]: 2.2
fold change (FC) [4]: 1.6
fold change (FC) [5]: 13
fold change (FC) [6]: 2.2
fold change (FC) [7]: 179
fold change (FC) [8]: 0.9
fold change (FC) [9]: 1.4
fold change (FC) [10]: 1.4
Activity [11]: Active
fold change (FC) [12]: 18
fold change (FC) [13]: 21.8
Activity [14]: Active
fold change (FC) [15]: 0.8
fold change (FC) [16]: 2.1
Activity [17]: Active
fold change (FC) [18]: 1.4
fold change (FC) [19]: 1.7
Activity [20]: Active
fold change (FC) [21]: 1.4
fold change (FC) [22]: 2.2
fold change (FC) [23]: 1.4
fold change (FC) [24]: 1.8
fold change (FC) [25]: 53.7
fold change (FC) [26]: 1.8
fold change (FC) [27]: 32
fold change (FC) [28]: 10.8
fold change (FC) [29]: 1.7
